Legend:
[1] = Lipophilicity, log D of the compound by chromatography; format: physicochemical
[2] = Oral bioavailability in Sprague-Dawley rat at 4 mg/kg; format: ADME, organism-based; conditions: in vivo
Procedure, shortened: (§1)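 IV parameters were taken from a 1 mg/kg dose given as a 30 min infusion.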

[3] = Clearance in Sprague-Dawley rat at 1 mg/kg, iv administered as infusion over 30 mins; format: ADME, organism-based; parameters: dose 1 mg/kg, route intravenous; conditions: in vivo; procedure, shortened: as §1
[4] = Clearance in beagle dog at 1 mg/kg, iv administered as infusion over 30 mins; format: ADME, organism-based, Canis lupus familiaris; parameters: dose 1 mg/kg, route intravenous; conditions: in vivo
[5] = Clearance in cynomolgus monkey at 1 mg/kg, iv administered as infusion over 30 mins; format: ADME, organism-based, Macaca fascicularis; parameters: dose 1 mg/kg, route intravenous; conditions: in vivo
[6] = Volume of distribution at steady state in Sprague-Dawley rat; format: ADME, organism-based; conditions: in vivo, read-out: Vdss
[7] = Volume of distribution at steady state in beagle dog; format: ADME, organism-based, Canis lupus familiaris; conditions: in vivo, read-out: Vdss
[8] = Volume of distribution at steady state in cynomolgus monkey; format: ADME, organism-based, Macaca fascicularis; conditions: in vivo, read-out: Vdss
[9] = Terminal half life in po dosed Sprague-Dawley rat; format: ADME, organism-based; conditions: in vivo, read-out: beta t1/2 (converted)
[10] = Terminal half life in po dosed beagle dog; format: ADME, organism-based, Canis lupus familiaris; conditions: in vivo, read-out: beta t1/2 (converted)
[11] = Terminal half life in po dosed cynomolgus monkey; format: ADME, organism-based, Macaca fascicularis; conditions: in vivo, read-out: beta t1/2 (converted)
[12] = Terminal half life in po dosed human; format: ADME, organism-based; conditions: in vivo, read-out: beta t1/2 (converted)
[13] = Oral bioavailability in beagle dog at 4 mg/kg; format: ADME, organism-based, Canis lupus familiaris; conditions: in vivo
[14] = Oral bioavailability in cynomolgus monkey at 4 mg/kg; format: ADME, organism-based, Macaca fascicularis; conditions: in vivo
[15] = Ratio of AUC (0 to 12 hrs) in lung to AUC (0 to 12 hrs) in plasma of Sprague-Dawley rat at 1 mg/kg, iv; format: ADME, organism-based; parameters: dose 1 mg/kg, route intravenous
[16] = Ratio of AUC (0 to 12 hrs) in epithelial lining fluid to AUC (0 to 12 hrs) in plasma of Sprague-Dawley rat at 1 mg/kg, iv; format: ADME, organism-based; parameters: dose 1 mg/kg, route intravenous
Lung = experiment: Drug uptake in lung tissue of Sprague-Dawley rat at 1 mg/kg, iv relative to plasma level; format: ADME, organism-based; parameters: dose 1 mg/kg, route intravenous; conditions: in vivo
Plasma [17] = experiment: Drug uptake in epithelial lining fluid of Sprague-Dawley rat at 1 mg/kg, iv relative to plasma level; format: ADME, organism-based; parameters: dose 1 mg/kg, route intravenous; conditions: in vivo
[18] = Drug uptake in bovine lung relative to plasma level; format: ADME, Bos taurus; conditions: cattle
Plasma [19] = experiment: Drug uptake in dog lung relative to plasma level; format: ADME, Canis lupus familiaris

Row | Structure (SMILES) | chromatographic logD [1] | further results
1 | Cc1[nH]c2cc([C@@H]3CCCCN3C(=O)c3ccccc3O)nn2c(=O)c1C | 1.1 | 
2 | Cc1cn2nc([C@@H]3CCCCN3C(=O)c3cc(Cl)ccc3NS(C)(=O)=O)cc2nc1N1CC(F)C1 | 3.7 | 
3 | Cc1cn2nc([C@@H]3CCCCN3C(=O)c3cc(Cl)ccc3NS(C)(=O)=O)cc2nc1N1CC(C#N)C1 | 3.3 | 
4 | Cc1[nH]c2cc([C@@H]3CCCCN3C(=O)c3cc(Br)ccc3NS(C)(=O)=O)nn2c(=O)c1C | 2 | 
5 | Cc1cn2nc([C@@H]3CCCCN3C(=O)c3cc(Cl)ccc3NS(C)(=O)=O)cc2nc1N1CC(N)C1 | 2.1 | bioavailability [2]: 67%
6 | COC(=O)Nc1ccccc1C(=O)N1CCCC[C@H]1c1cc2[nH]c(C)c(C)c(=O)n2n1 | 1.3 | 
7 | Cc1[nH]c2cc([C@@H]3CCCCN3C(=O)c3ccccc3N(C)S(C)(=O)=O)nn2c(=O)c1C | 1.1 | 
8 | Cc1[nH]c2cc([C@@H]3CCCCN3C(=O)c3cc(-c4ccccc4)ccc3NS(C)(=O)=O)nn2c(=O)c1C | 2.6 | 
9 | Cc1ccc(NS(C)(=O)=O)c(C(=O)N2CCCC[C@H]2c2cc3nc(C4CC4)ccn3n2)c1 | 3.7 | 
10 | Cc1[nH]c2cc([C@@H]3CCCCN3C(=O)c3ccccc3NS(=O)(=O)C3CC3)nn2c(=O)c1C | 1.6 | 
11 | Cc1[nH]c2cc([C@@H]3CCCCN3C(=O)c3ccccc3)nn2c(=O)c1C | 1.4 | 
12 | Cc1[nH]c2cc([C@@H]3CCCCN3C(=O)c3cccc(F)c3NS(C)(=O)=O)nn2c(=O)c1C | 1.3 | 
13 | Cc1[nH]c2cc([C@@H]3CCCCN3C(=O)c3ccc(F)cc3NS(C)(=O)=O)nn2c(=O)c1C | 1.5 | 
14 | Cc1[nH]c2cc([C@@H]3CCCCN3C(=O)c3c(Cl)cccc3NS(C)(=O)=O)nn2c(=O)c1C | 1.8 | 
15 | Cc1ccc(NS(C)(=O)=O)c(C(=O)N2CCCC[C@H]2c2cc3nc(C)c(C)cn3n2)c1 | 3.1 | bioavailability [2]: 86%
16 | Cc1cn2nc([C@@H]3CCCCN3C(=O)c3cc(Cl)ccc3NS(C)(=O)=O)cc2nc1N1CC[C@@H](N)C1 | 2 | 
17 | CNc1c(C)c(C)nc2cc([C@@H]3CCCCN3C(=O)c3ccccc3NS(C)(=O)=O)nn12 | 2.6 | 
18 | Cc1cn2nc([C@@H]3CCCCN3C(=O)c3cc(Cl)ccc3NS(C)(=O)=O)cc2nc1N1CC[C@@H](C#N)C1 | 3.7 | 
19 | Cc1cn2nc([C@@H]3CCCCN3C(=O)c3cc(Cl)ccc3NS(C)(=O)=O)cc2nc1N1CCC1 | 3.8 | 
20 | Cc1cn2nc([C@@H]3CCCCN3C(=O)c3cc(Cl)ccc3NS(C)(=O)=O)cc2nc1N1CCC(F)(F)C1 | 4.2 | 

Row | Structure (SMILES) | chromatographic logD [1] | further results
21 | Cc1cn2nc([C@@H]3CCCCN3C(=O)c3ccccc3NS(C)(=O)=O)cc2nc1C | 3 | bioavailability [2]: 18%
22 | Cc1cn2nc([C@@H]3CCCCN3C(=O)c3cc(Cl)ccc3NS(C)(=O)=O)cc2nc1N1CC[C@@H](O)C1 | 2.8 | bioavailability [2]: 71%
23 | Cc1[nH]c2cc([C@@H]3CCCCN3C(=O)c3ccccc3NS(C)(=O)=O)nn2c(=O)c1C | 1.3 | bioavailability [2]: 1.5%
24 | Cc1ccc(NS(C)(=O)=O)c(C(=O)N2CCCC[C@H]2c2cc3nc(C)c(C)c(C)n3n2)c1 | 3.1 | bioavailability [2]: 26%
25 | Cc1[nH]c2cc([C@@H]3CCCCN3C(=O)c3cc(F)ccc3NS(C)(=O)=O)nn2c(=O)c1C | 1.4 | 
26 | Cc1[nH]c2cc([C@@H]3CCCCN3C(=O)c3cc(C(F)(F)F)ccc3NS(C)(=O)=O)nn2c(=O)c1C | 1.9 | 
27 | Cc1ccc(NS(C)(=O)=O)c(C(=O)N2CCCC[C@H]2c2cc3[nH]c(C)c(C)c(=O)n3n2)c1 | 1.7 | 
28 | Cc1[nH]c2cc([C@@H]3CCCCN3C(=O)c3ccccc3N)nn2c(=O)c1C | 1.4 | 
29 | Cc1ccc(NS(C)(=O)=O)c(C(=O)N2CCCC[C@H]2c2cc3nc(C4CC4)c(C)cn3n2)c1 | 4.1 | 
30 | CNc1c(C)c(C)nc2cc([C@@H]3CCCCN3C(=O)c3cc(C)ccc3NS(C)(=O)=O)nn12 | 2.8 | 
31 | Cc1cn2nc([C@@H]3CCCCN3C(=O)c3cc(Cl)ccc3NS(C)(=O)=O)cc2nc1N1CCCC1 | 4.4 | 
32 | Cc1ccc(NS(C)(=O)=O)c(C(=O)N2CCCC[C@H]2c2cc3nc(C)cc(C)n3n2)c1 | 2.7 | 
33 | Cc1cn2nc([C@@H]3CCCCN3C(=O)c3cc(Cl)ccc3NS(C)(=O)=O)cc2nc1N1CC[C@H](C#N)C1 | 3.6 | 
34 | Cc1cn2nc([C@@H]3CCCCN3C(=O)c3cc(Cl)ccc3NS(C)(=O)=O)cc2nc1N1CC(O)C1 | 2.7 | bioavailability [2]: 42%
35 | CC(=O)Nc1ccccc1C(=O)N1CCCC[C@H]1c1cc2[nH]c(C)c(C)c(=O)n2n1 | 0.88 | 
36 | Cc1[nH]c2cc([C@@H]3CCCCN3C(=O)c3cc(Cl)ccc3NS(C)(=O)=O)nn2c(=O)c1C | 1.9 | 
37 | Cc1cn2nc([C@@H]3CCCCN3C(=O)c3cc(Cl)ccc3NS(C)(=O)=O)cc2nc1N1CC[C@H](N)C1 [PRESATOVIR] | 2 | bioavailability [2]: 46%; clearance [3]: 32.2 mL/min/kg; clearance [4]: 3.83 mL/min/kg; clearance [5]: 6 mL/min/kg; Vd [6]: 9.75 L/kg; Vd [7]: 2.91 L/kg; Vd [8]: 4.95 L/kg; half-life [9]: 3.4 h; half-life [10]: 8.9 h; half-life [11]: 10 h; half-life [12]: 35 h; bioavailability [13]: 130%; bioavailability [14]: 60%; Kp [15]: 26; Kp [16]: 10; Drug uptake (Lung): Not Active; Drug uptake (Plasma [17]): Not Active; Drug uptake [18]: Active; Drug uptake (Plasma [19]): Active
38 | Cc1ccc(NS(C)(=O)=O)c(C(=O)N2CCCC[C@H]2c2cc3nc(C4CC4)cc(C)n3n2)c1 | 3.5 | bioavailability [2]: 42%
39 | Cc1nc2cc([C@@H]3CCCCN3C(=O)c3ccccc3NS(C)(=O)=O)nn2c(C)c1C | 2.7 | 
40 | Cc1cn2nc([C@@H]3CCCCN3C(=O)c3cc(Cl)ccc3NS(C)(=O)=O)cc2nc1N1CC[C@H](O)C1 | 2.9 | 

From ChEMBL document CHEMBL3407466, “Discovery of an oral respiratory syncytial virus (RSV) fusion inhibitor (GS-5806) and clinical proof of concept in a human RSV challenge study” (J Med Chem, 2015)
